Consider 8 molecules from publication PMC2926617 (Nucleic Acids Research, 2010).

Substitutions are numbered along the chain they refer to. Like-named read-outs stand apart in the source and are kept apart here.

T1: CarS (Myxococcus xanthus, UniProt Q06911)
T1 sequence (Q06911 1-111): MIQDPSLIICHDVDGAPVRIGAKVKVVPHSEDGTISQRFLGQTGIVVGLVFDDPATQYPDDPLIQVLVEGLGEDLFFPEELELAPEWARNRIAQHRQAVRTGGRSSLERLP

B1: CarS1, functional truncated form of CarS (lacking the last 25 residues) (domain or fragment)
chain: MIQDPSLIICHDVDGAPVRIGAKVKVVPHSEDGTISQRFLGQTGIVVGLVFDDPATQYPDDPLIQVLVEGLGEDLFFPEELELAPE
B2: CarS antirepressor (natural protein, Myxococcus xanthus, UniProt Q06911 1-111, looked up)
chain: T1 sequence (Q06911 1-111)
B3: CarS: antirepressor of Myxococcus xanthus (protein)
chain: T1 sequence (Q06911 1-111)
modifications: left off: H6, end not stated, cleaved
B4: CarHNt: CarH N-terminal DNA-binding domain (protein)
chain: MAERTYRINIAAELAGVRVELIRAWERRYGVLTPRRTPAGYRAYTDRDVAVLKQLKRLTDEGVAISEAAKLLPQLMEGLE
modifications: left off: H6, end not stated, cleaved
B5: CarA R15 to A: CarA with R15 mutated to A (ref 10) (protein, UniProt Q50899 1-288, looked up, variant R15A)
HTH-type transcriptional …: MTLRIRTIARMTGIAEATLRAWERRYGFPRPLRSEGNNYRVYSREEVEAVRRVARLIQEEGLSVSEAIAQVKTEPPREQPEAERLRERFWSSVGALEGDEVTRVLDDAQTVMDVEAYCDGFLLPLLREMGVRLDVAREHLASALIRQRLRQVYDALSPAPAGPRALLACPSGDHHEGGLLVLGIHLKRKGWRVTMLGADTPAAALQGACVQVRPDVVALSFVRARAPEEFASVLEDALRACAPFPVVVGGLGAREHLKAIFSLGAQYAESSEELVAIWNQVRNAQNRP
B6: R20′ to A: CarA with R20 mutated to A (ref 10) (protein, UniProt Q50899 1-288, looked up, variant R20A)
HTH-type transcriptional …: B5 HTH-type transcriptional … with A15R, R20A
B7: CarANt, N-terminal DNA-binding domain of CarA (domain or fragment, Myxococcus xanthus)
chain: MTLRIRTIARMTGIREATLRAWERRYGFPRPLRSEGNNYRVYSREEVEAVRRVARLIQEEGLSVSEAIAQVKTEPPRE

Data set [1] addresses T1, CarS. The data set is described as follows: ITC titration with CarS. Type of data set: binding. For orientation: ITC needs no label: the signal is the heat of the interaction.
The target in data set [2] is P01, CarA α2 peptide (α2 segment plus the subsequent eight C-terminal residues) (Myxococcus xanthus). Put plainly: ITC.
Data set [3] has the same target. The data set is described as follows: ITC. This is another data set of the same source.
Data set [4] shares this target. Put plainly: ITC. This is another data set of the same source.
Data set [5] relates to CarA or CarH N-terminal domain. The note with it: cited from earlier work.
Data set [6] addresses P02, CarA α2 peptide (α2 only) (Myxococcus xanthus). The data set is described as follows: ITC.
Data set [7] addresses P01, CarA α2 peptide (α2 segment plus the subsequent eight C-terminal residues) (Myxococcus xanthus). Put plainly: ITC. This is another data set of the same source.
In data set [8] the target is CHP01, CarHNt peptide equivalent to P01 (Myxococcus xanthus). Put plainly: ITC.
The target of data set [9] is B7. Put plainly: ITC.
Data set [10] relates to CarANt. The data set is described as follows: Analytical gel filtration, complex formation with CarANt. It is filed as binding, Myxococcus xanthus. The method in brief: (§1)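 Superdex200 analytical size-exclusion HPLC in 50 mM phosphate pH 7.5, 2 mM β-mercaptoethanol and the required NaCl. Samples were 10–50 µM pure protein, or CarNt or CarHNt mixed with CarS or variant at equivalent concentrations. Flow was 0.4 ml/min with detection at 280, 235 and 220 nm. Peak fractions were identified by SDS–PAGE. Mr was taken from elution volume via log Mr = 7.64 – 0.209 Ve.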
(SEC sorts molecules by how far they enter the pores of the column.)

Data set [11] is described as follows: Analytical gel filtration of pure proteins. Type of data set: physicochemical. Conditions: Superdex200, 50 mM phosphate pH 7.5, 2 mM β-mercaptoethanol. The method in brief: as §1
Data set [12] concerns CarA. The data set is described as follows: Yeast two-hybrid interaction with CarA. Type of data set: cell-based, Myxococcus xanthus. Conditions: 30°C. The method in brief:
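Yeast EGY48 carrying lacZ reporter pSH18-34 was cotransformed (lithium acetate) with LexA–CarA and B42–CarS or variant fusions. Equal-density cultures were spotted on galactose or glucose (basal fusion expression) plates with leucine, grown 1 day at 30°C, then overlaid with X-Gal agarose for 2–3 h (Gal) or ≥7 h (Glu). Interaction was scored by blue colour; single-hybrid cells served as controls.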

Data set [13] concerns the target T1, CarS. Put plainly: Analytical gel filtration, complex formation with CarS. Type of data set: binding. Conditions: Superdex200, pH 7.5, mixture with CarS. The method in brief: as §1
Data set [14] concerns the target T1, CarS. The note with it: cited from earlier work.
In data set [15] the target is B2. Put plainly: ITC.

On to Ac-GVRVELIRAWERRYGVLTPRRTP-NH2 [CHP01], for which the equilibrium dissociation constant (Kd) in [1] came to 690 ± 140 nM. The “ITC heat change / binding” value in data set [1] (ITC with CarS, pH 7.5) is given as “bind tightly to CarS, but with a KD somewhat higher than for P01”. Besides, the “N (binding stoichiometry)” value in data set [1] (ITC, CarS, 25 °C, pH 7.5, 100 mM NaCl, 50 mM phosphate, 2 mM β-mercaptoethanol, 0.05% sodium azide, 20 µM CarANt or peptide titrated with 0.22 mM CarS, average of at least two independent titrations) came to 0.91 ± 0.01. In [1] (ITC, CarS, 25 °C, pH 7.5, 100 mM NaCl, 50 mM phosphate, average of at least two independent titrations), this molecule had a ΔH of −7.15 ± 0.17 kcalmol^−1.
As for B1, the Kd in [2] is 200 nM; in [3], 175 nM; in data set [4] it was 270 nM; in data set [6] it was 490 nM; in [7], 150 nM. The dH in data set [2] was -10.9 kcalmol^−1; in data set [3], -5.7 kcalmol^−1; in [4], -14.4 kcalmol^−1; in [6], -7.6 kcalmol^−1; in [7], -8.46 kcalmol^−1. The stoichiometry N in [2] was found to be 0.89; in data set [3], 0.93; in data set [4], 0.89; in [6] it was 0.97; in [7], 0.92. Moreover, the Complex formation stoichiometry result in data set [5] is recorded as “forms a 1:1 complex”.
As to B2, the values for the Kd in data set [8], in data set [6] and in data set [7] were 690 nM, 300 nM and 150 nM, respectively. Besides, the dH in [8] was -7.15 kcalmol^−1; in data set [6], -12 kcalmol^−1; in data set [7], -11.7 kcalmol^−1; in data set [9] it was -9.24 ± 0.02 kcalmol^−1. The stoichiometry N in data set [8] was 0.91; in data set [6], 1.07; in data set [7] it was 0.93; in data set [9], 0.94 ± 0.01.
Turning to B3, in data set [10] (Superdex200, 50 mM phosphate pH 7.5, 2 mM β-mercaptoethanol, mixture with CarANt), the “Apparent Mr of complex/peak in mixture with CarANt” value is reported as 30 ± 2 kDa. Moreover, the “Complex formation with CarANt” value in data set [10] (Superdex200, pH 7.5, mixture with CarANt) is on record as “formed a stable 1:1 complex”. Also, the “Apparent Mr of pure protein” value in data set [11] was 15.1 ± 0.8 kDa. In data set [12] (galactose plates, X-gal overlay), the “Two-hybrid blue color, galactose plates” value is given as “turned blue within two hours”. For the same molecule, in data set [12] (glucose plates (basal B42-fusion expression), X-gal 7–24 h), the “Two-hybrid blue color, glucose plates” value is on record as “blue color”.
As for B4, in data set [13], the “Apparent Mr of complex with CarS” value was “≈ 35 kDa” and the “Complex formation with CarS” value is “forms a 1:1 complex”.
With B5, in data set [14], the “Interaction of CarA variant with CarS” value is reported as “CarS-binding was not impaired”.
With B6, the “Interaction of CarA variant with CarS” value in data set [14] was “no apparent impairment in interactions with CarS”.
Molecule B7 came in with a Kd in data set [15] of 12 ± 3 nM.

What is called Kd is the equilibrium constant for the complex coming apart. As usually defined, the stoichiometry N is a count of units in the complex or per binding partner.
